{"data": "Published values pooled from the literature", "target": "NUAK family SNF1-like kinase 2 (NUAK2, Homo sapiens, UniProt Q9H093)", "One construct used (Q9H093 1-628)": "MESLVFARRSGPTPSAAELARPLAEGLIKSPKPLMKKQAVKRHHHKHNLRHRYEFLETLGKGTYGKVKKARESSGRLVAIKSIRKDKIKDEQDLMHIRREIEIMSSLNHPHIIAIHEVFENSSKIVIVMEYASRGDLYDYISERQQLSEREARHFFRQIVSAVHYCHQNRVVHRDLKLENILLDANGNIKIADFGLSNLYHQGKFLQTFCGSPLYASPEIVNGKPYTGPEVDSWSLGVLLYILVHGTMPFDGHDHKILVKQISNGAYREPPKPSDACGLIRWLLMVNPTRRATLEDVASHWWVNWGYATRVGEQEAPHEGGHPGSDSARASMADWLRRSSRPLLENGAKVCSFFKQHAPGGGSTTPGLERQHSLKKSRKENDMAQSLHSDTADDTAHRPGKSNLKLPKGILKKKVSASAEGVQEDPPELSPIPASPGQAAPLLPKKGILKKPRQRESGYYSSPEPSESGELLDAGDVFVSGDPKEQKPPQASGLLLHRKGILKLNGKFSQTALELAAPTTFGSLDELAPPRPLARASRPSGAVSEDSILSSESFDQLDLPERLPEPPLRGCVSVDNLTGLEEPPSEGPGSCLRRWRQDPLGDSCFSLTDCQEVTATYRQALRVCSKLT", "note": "Compare with care: the assays were run in different laboratories."}
{"Compound": "C[C@H]1CC[C@H](n2c3cnccc3c3cnc(Nc4ccc5c(n4)CCN(C(=O)CO)C5)nc32)CC1", "read-out": "cell-free assay", "tested at": "1 µM", "endpoint": "remaining signal", "value": "34%"}
{"Compound": "C=CC(=O)N1CCC([C@@H]2CCNc3c(C(N)=O)c(-c4ccc(Oc5ccccc5)cc4)nn32)CC1", "read-out": "enzyme activity", "action": "inhibitor", "tested at": "1 µM", "endpoint": "inhibition", "value": "24%"}
{"Compound": "CCCCC(=O)Nc1ccc(-c2ccc3ncn(CCC)c(=O)c3c2)cn1", "read-out": "binding", "technique": "competition with immobilised ligand", "tested at": "0.5 µM", "endpoint": "remaining binding", "value": "97%"}
{"Compound": "C[C@]1(O)CCCN(c2nc(Nc3ccc(S(=O)(=O)N[C@H]4CC[C@H](CN5CCN(c6ccc(C7CCC(=O)NC7=O)cc6F)CC5)CC4)cc3Cl)ncc2C(F)(F)F)C1 (stereo partly drawn)", "read-out": "binding", "technique": "competition with immobilised ligand", "tested at": "1 µM", "endpoint": "remaining binding", "value": "49%"}
{"Compound": "CN1CCN(C(=O)c2ccc(NC(=O)Nc3ccc(N(C)c4ccnc(Nc5ccc(CS(C)(=O)=O)cc5)n4)cc3)cc2)CC1", "read-out": "binding", "tested at": "1 µM", "endpoint": "remaining binding", "value": "39%"}
{"Compound": "Cc1cc(O)c(-c2ccc([C@@H](C)CN(C)C)cc2)c2c1[nH]c(=O)c1sccc12", "read-out": "enzyme activity", "action": "inhibitor", "tested at": "0.1 µM", "endpoint": "inhibition", "value": "3.81%"}
{"Compound": "N#Cc1ccc(NC(=O)Nc2ccccc2)cc1", "read-out": "cell-free assay", "technique": "competition with immobilised ligand", "tested at": "25 µM", "endpoint": "remaining binding", "value": "77%"}
{"Compound": "CNS(=O)(=O)c1ccc(Nc2ncc(C(F)(F)F)c(N3CCC[C@](C)(O)C3)n2)c(C)c1", "read-out": "binding", "technique": "competition with immobilised ligand", "tested at": "1 µM", "endpoint": "remaining binding", "value": "3.9%"}
{"Compound": "COc1ccc2oc(-c3ccc4nc(N)oc4c3)c/c(=N\\c3ccccc3NC(=O)CCN)c2c1", "read-out": "binding", "tested at": "1 µM", "endpoint": "remaining binding", "value": "93%"}
{"Compound": "CO[C@@H]1[C@H](N(C)C(=O)c2ccccc2)C[C@H]2O[C@]1(C)n1c3ccccc3c3c4c(c5c6ccccc6n2c5c31)C(=O)NC4", "read-out": "enzyme activity", "action": "inhibitor", "tested at": "1 µM", "endpoint": "inhibition", "value": "99%"}
{"Compound": "CC(C)S(=O)(=O)c1ccc2nccc(Nc3ccc4sc(C5CCCC5)nc4c3)c2c1", "read-out": "enzyme activity", "action": "inhibitor", "tested at": "1 µM", "endpoint": "activity vs control", "value": "121%"}
{"Compound": "C1=C/COCc2cc(ccc2OCCN2CCCC2)Nc2nccc(n2)-c2cccc(c2)COC/1", "read-out": "cell-free assay", "tested at": "0.1 µM", "endpoint": "remaining signal", "value": "13%"}
